In article PMC2952073 (Bioorganic & medicinal chemistry, 2010):

What was measured:
[1] = system: Gli1-mediated transcription (human full-length Gli1); experiment: Gli-Luc reporter assay in C3H10T1/2 cells transfected with Gli1; type: cell-based; details: for inhibition of Gli1-mediated transcription (Gli-Luc), relative potency in words: Gli1-transfected C3H10T1/2 cells, 10 µM or 20 µM, 24 h
bone development = details: young mice; cited from earlier work
medulloblastoma [2] = details: mouse model in which Ptch1 is inactivated; cited from earlier work
[3] = system: endogenous Gli in Rh30 cells; experiment: Gli-mediated transcription reporter assay in Rh30 cells; type: cell-based
Procedure, shortened: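 Rh30 cells seeded at 3×10^5 per dish in RPMI-1640 with 10% FBS (37 °C, 5% CO2); after 24 h (~70% confluence) transfected with GliLuc-BS (500 ng/mL) and pRL-CMV (2.5 ng/mL) using Fugene6. Replated into 96-well plates 6 h post-transfection; 18 h later exposed to test compound or DMSO for 24 h. Lysed cells read by dual luciferase as firefly/Renilla ratio.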

medulloblastoma [4] = details: mouse model in which SuFu is inactivated; cited from earlier work
[5] = Microsomal stability assay; type: in vitro ADME; details: CD-1 female mouse liver microsomes, 37°C
[6] = system: Histone deacetylase (HDAC); experiment: HDAC inhibition; type: biochemical; details: up to 40 µM; data not shown
[7] = system: Hh signal-mediated alkaline phosphatase; experiment: Hh signal-mediated alkaline phosphatase induction in C3H10T1/2 cells; type: cell-based, mouse; details: osteoblastic differentiation marker
[8] = system: Gli1-target genes in Rh30 cells; experiment: Real-time RT-PCR of Gli1-target genes in Rh30 cells; type: cell-based; details: 24 h after addition

CN(C)c1ccccc1CN1CCCN(Cc2ccccc2N(C)C)C1c1ccncc1 [GANT61, reference compound]
IC50 ([1]; Homo sapiens, C3H 10T1/2, 24 h, read-out: IC50, Gli-Luc signal in Gli1-transfected C3H10T1/2 cells): ~20 µM

COc1cc(OC)cc(C(=O)Nc2ccc(Cl)c(-c3nc4ccc(N(C)C)cc4[nH]3)c2)c1 [HhAntag]
effect on bone development (bone development): permanent defects in bone development
effect on medulloblastoma (medulloblastoma [2]): eliminate medulloblastoma
Gli-Luc inhibition in Rh30 cells, in words ([3]; concentration as high as 40 µM): almost no Gli-Luc inhibition
efficacy (medulloblastoma [4]): not to be effective

CC(C(=O)NCCc1ccc(O)cc1)c1cccc(C(=O)c2ccccc2)c1 (stereo not shown) [compound 5]
time to complete consumption in mouse liver microsomes [5]: less than 1 h
HDAC inhibition [6]: do not inhibit

CCCN(CCc1ccc(O)cc1)C(=O)C(C)c1cccc(C(=O)c2ccccc2)c1 (stereo not shown) [compound 6]
time to complete consumption in mouse liver microsomes [5]: less than 1 h
HDAC inhibition [6]: do not inhibit

CC(C(=O)NCCc1ccc2[nH]ccc2c1)c1cccc(C(=O)c2ccccc2)c1 (stereo not shown) [compound 20, N-(2-(1H-Indol-5-yl)ethyl)-2-(3-benzoylphenyl)propanamide]
inhibition of Gli1-mediated transcription (Gli-Luc), relative potency in words [1]: much weaker activity than 5

CC(C(=O)NCc1ccc2[nH]ccc2c1)c1cccc(C(=O)c2ccccc2)c1 (stereo not shown) [compound 21, N-((1H-Indol-5-yl)methyl)-2-(3-benzoylphenyl)propanamide]
inhibition of Gli1-mediated transcription (Gli-Luc), relative potency in words [1]: higher activity than 20

CC(C(=O)Nc1ccc2[nH]ccc2c1)c1cccc(C(=O)c2ccccc2)c1 (stereo not shown) [compound 22, 2-(3-Benzoylphenyl)-N-(1H-indol-5-yl)propanamide]
inhibition of Gli1-mediated transcription (Gli-Luc), relative potency in words [1]: higher activity than 20

CC(C(=O)Nc1ccc2cc[nH]c2c1)c1cccc(C(=O)c2ccccc2)c1 (stereo not shown) [compound 23, 2-(3-Benzoylphenyl)-N-(1H-indol-6-yl)propanamide]
stability in mouse liver microsomes, in words [5]: much more stable than 5 and 6
inhibitory effect in inducing Hh signal-mediated alkaline phosphatase [7]: much smaller than that of HhAntag
Gli-Luc inhibition in Rh30 cells, in words ([3]; 10 µM or 20 µM, 24 h): inhibition with similar or slightly weaker potency
inhibition of Gli1-mediated transcription (Gli-Luc), relative potency in words [1]: best among the tested analogs

CC(CNC(=O)Cc1ccc2[nH]ccc2c1)c1cccc(C(=O)c2ccccc2)c1 (stereo not shown) [compound 25, N-(2-(3-Benzoylphenyl)propyl)-2-(1H-indol-5-yl)acetamide]
inhibition of Gli1-mediated transcription (Gli-Luc), relative potency in words [1]: only weak activity

CC(CNC(=O)c1cc2ccccc2[nH]1)c1cccc(C(=O)c2ccccc2)c1 (stereo not shown) [compound 28, N-(2-(3-Benzoylphenyl)propyl)-1H-indole-2-carboxamide]
inhibition of Gli1-mediated transcription (Gli-Luc), relative potency in words [1]: equipotent inhibitors

CC(CNC(=O)c1c[nH]c2ccccc12)c1cccc(C(=O)c2ccccc2)c1 (stereo not shown) [compound 29, N-(2-(3-Benzoylphenyl)propyl)-1H-indole-3-carboxamide]
inhibition of Gli1-mediated transcription (Gli-Luc), relative potency in words [1]: equipotent inhibitors

CC(CNC(=O)c1cccc2[nH]ccc12)c1cccc(C(=O)c2ccccc2)c1 (stereo not shown) [compound 30, N-(2-(3-Benzoylphenyl)propyl)-1H-indole-4-carboxamide]
inhibition of Gli1-mediated transcription (Gli-Luc), relative potency in words [1]: decreased the potency

CC(CNC(=O)c1cccc2cc[nH]c12)c1cccc(C(=O)c2ccccc2)c1 (stereo not shown) [compound 31, N-(2-(3-Benzoylphenyl)propyl)-1H-indole-7-carboxamide]
inhibition of Gli1-mediated transcription (Gli-Luc), relative potency in words [1]: decreased the potency

CC(C(=O)N(C)c1ccc2cc[nH]c2c1)c1cccc(C(=O)c2ccccc2)c1 (stereo not shown) [compound 32, 2-(3-Benzoylphenyl)-N-(1H-indol-6-yl)-N-methylpropanamide]
inhibition of Gli1-mediated transcription (Gli-Luc), relative potency in words [1]: Little improvement

CCCN(C(=O)C(C)c1cccc(C(=O)c2ccccc2)c1)c1ccc2cc[nH]c2c1 (stereo not shown) [compound 33, 2-(3-Benzoylphenyl)-N-(1H-indol-6-yl)-N-propylpropanamide]
stability in mouse liver microsomes, in words [5]: much more stable than 5 and 6
inhibitory effect in inducing Hh signal-mediated alkaline phosphatase [7]: much smaller than that of HhAntag
HDAC inhibition [6]: do not inhibit
Gli-Luc inhibition in Rh30 cells, in words ([3]; 10 µM or 20 µM, 24 h): inhibition with similar or slightly weaker potency
expression of Gli1-target genes in Rh30 cells (RT-PCR) [8]: inhibits expression of Gli1-target genes

CCCC(C)(C(=O)Nc1ccc2cc[nH]c2c1)c1cccc(C(=O)c2ccccc2)c1 (stereo not shown) [compound 40, 2-(3-Benzoylphenyl)-N-(1H-indol-6-yl)-2-methylpentanamide]
inhibition of Gli1-mediated transcription (Gli-Luc), relative potency in words [1]: did not increase potency

CCCn1ccc2ccc(NC(=O)C(C)c3cccc(C(=O)c4ccccc4)c3)cc21 (stereo not shown) [compound 41, 2-(3-Benzoylphenyl)-N-(1-propyl-1H-indol-6-yl)propanamide]
inhibition of Gli1-mediated transcription (Gli-Luc), relative potency in words [1]: did not increase potency

CCCN(C(=O)C(C)c1cccc(C(=O)c2ccccc2)c1)c1ccc2[nH]ccc2c1 (stereo not shown) [compound 42, 2-(3-Benzoylphenyl)-N-(1H-indol-5-yl)-N-propylpropanamide]
inhibitory effect in inducing Hh signal-mediated alkaline phosphatase [7]: much smaller than that of HhAntag
HDAC inhibition [6]: do not inhibit
Gli-Luc inhibition in Rh30 cells, in words ([3]; 10 µM or 20 µM, 24 h): inhibition with similar or slightly weaker potency

CCCN(C(=O)C(C)c1cccc(C(=O)c2ccccc2)c1)c1cccc2[nH]ccc12 (stereo not shown) [compound 43, 2-(3-Benzoylphenyl)-N-(1H-indol-4-yl)-N-propylpropanamide]
inhibition of Gli1-mediated transcription (Gli-Luc), relative potency in words [1]: equipotent to 33

CCCN(Cc1ccc2[nH]ccc2c1)C(=O)C(C)c1cccc(C(=O)c2ccccc2)c1 (stereo not shown) [compound 44, N-((1H-Indol-5-yl)methyl)-2-(3-benzoylphenyl)-N-propylpropanamide]
inhibition of Gli1-mediated transcription (Gli-Luc), relative potency in words [1]: weaker potency than 42
